In assay [1] the target is T1, Induced myeloid leukemia cell differentiation protein Mcl-1 (Homo sapiens, UniProt Q07820). The experiment in a line: Displacement of FITC-Bak-BH3 peptide from Mcl-1 (unknown origin) incubated for 1.5 hrs by FPA competition assay.
The target in assay [2] is Apoptosis regulator Bcl-2 (Homo sapiens, UniProt P10415). The experiment in a line: Displacement of FITC-Bak-BH3 peptide from Bcl-2 (unknown origin) incubated for 1.5 hrs by FPA competition assay. Summed up: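 Compounds were added as a 10-point, 3-fold serial dilution and incubated 1.5 h at room temperature. The anisotropy change was fitted to a four-parameter variable-slope curve for IC50, converted to Ki, and duplicates were averaged.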
Apoptosis regulator Bcl-2, sequence (P10415 whole entry): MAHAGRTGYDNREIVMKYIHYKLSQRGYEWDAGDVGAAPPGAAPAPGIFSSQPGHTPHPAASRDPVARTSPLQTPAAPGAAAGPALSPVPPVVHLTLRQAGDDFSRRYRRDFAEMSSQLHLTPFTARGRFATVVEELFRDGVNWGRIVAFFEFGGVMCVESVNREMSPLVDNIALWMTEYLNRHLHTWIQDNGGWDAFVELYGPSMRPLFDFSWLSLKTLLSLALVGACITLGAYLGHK

The target of a further assay is Bcl-2-like protein 1 (Homo sapiens, UniProt Q07817). The experiment in a line: Displacement of FITC-Bak-BH3 peptide from Bcl-xL (unknown origin) incubated for 1.5 hrs by FPA competition assay. The gist of the method:
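Compounds were added as a 10-point, 3-fold serial dilution and incubated 1.5 h at room temperature. IC50 came from a four-parameter fit of the anisotropy change, was converted to Ki, and duplicate values were averaged.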

The target of assay [3] is T1, Induced myeloid leukemia cell differentiation protein Mcl-1. The experiment in a line: Binding affinity to GST-tagged Mcl-1 (unknown origin) incubated for 60 mins by TR-FRET-binding affinity assay. On the technique in general: TR-FRET usually uses a lanthanide donor and a delayed reading to cut background.

Bcl-2-like protein 1, sequence (Q07817 whole entry): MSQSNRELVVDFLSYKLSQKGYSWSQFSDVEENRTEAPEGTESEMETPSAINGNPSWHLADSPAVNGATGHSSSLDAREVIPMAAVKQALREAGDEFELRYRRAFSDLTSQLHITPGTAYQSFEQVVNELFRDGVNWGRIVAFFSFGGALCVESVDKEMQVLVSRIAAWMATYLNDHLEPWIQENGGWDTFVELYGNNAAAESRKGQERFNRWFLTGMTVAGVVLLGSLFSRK
T1 sequence (Q07820 whole entry): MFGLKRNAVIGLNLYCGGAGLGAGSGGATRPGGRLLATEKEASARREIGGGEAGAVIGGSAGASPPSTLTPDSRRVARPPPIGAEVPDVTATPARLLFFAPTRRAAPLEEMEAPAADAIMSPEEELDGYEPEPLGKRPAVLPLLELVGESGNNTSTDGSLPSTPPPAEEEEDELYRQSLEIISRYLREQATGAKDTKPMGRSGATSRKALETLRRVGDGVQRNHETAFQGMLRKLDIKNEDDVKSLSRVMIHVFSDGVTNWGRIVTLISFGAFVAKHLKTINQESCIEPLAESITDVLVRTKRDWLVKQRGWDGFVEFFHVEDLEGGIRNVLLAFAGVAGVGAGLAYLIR

The term Ki denotes a dissociation constant, usually derived from enzyme kinetics or from competition with a known ligand. A higher Ki goes with weaker binding. `O=C(O)c1c(CCCOc2cccc3ccccc23)c2cccc3c2n1CCS3`: the figures for the inhibition constant Ki (in assay [1]; in assay [2]; on Bcl-2-like protein 1) were 0.12 µM, 3.1 µM and more than 20 µM, respectively.
`CC1Cn2c(C(=O)O)cc3cccc(c32)S1` (centres undefined): the affinity in assay [1] corresponds to a Ki of 35 µM. In other words, the double-digit micromolar range.
As to `O=C(O)c1cc2cccc3c2n1CCS3`, the inhibition constant Ki in assay [1] worked out at 51 µM.
The same measure, in the same setting: the figure for `O=C(O)c1cc2cccc3c2n1CCC3` is 131 µM; for `Cc1c(C(=O)O)n2c3c(cccc13)SCC2` it is 18 µM.
Consider `Cc1c(C(=O)O)n2c3c(cccc13)CCC2`, for which the inhibition constant Ki in assay [1] came to 90 µM. Against the preceding compound, the Ki is about 5-fold higher.
Compound `Cc1c(C(=O)O)n2c3c(cccc13)OCC2` displayed a Ki in assay [1] of 18 µM.
The same measure, in the same setting: for `O=C(O)c1c(CCOc2cccc3ccccc23)c2cccc3c2n1CCS3` the value was 3 µM.
As to `O=C(O)c1c(CCOc2cccc3ccccc23)c2cccc3c2n1CCC3`, the figures for the inhibition constant (Ki) (in assay [1]; on Bcl-2-like protein 1) were 4 µM and more than 20 µM, respectively.
As to `O=C(O)c1c(CCOc2cccc3ccccc23)c2cccc3c2n1CCO3`, the inhibition constant (Ki) worked out at 1.6 µM in assay [1] and 12.7 µM at Bcl-2-like protein 1.
Turning to `O=C(O)c1c(CCCOc2cccc3ccccc23)c2cccc3c2n1CCC3`, the Ki in assay [1] was 0.31 µM; at Bcl-2-like protein 1, more than 20 µM.
In the case of `O=C(O)c1c(CCCOc2cccc3ccccc23)c2cccc3c2n1CCO3`, the Ki was 0.11 µM in assay [1] and 1.9 µM on Bcl-2-like protein 1.
`O=C(O)c1c(CCCOc2cccc3ccccc23)c2cccc3c2n1CCS3(=O)=O`: the inhibition constant (Ki) in assay [1] is 0.088 µM; at Bcl-2-like protein 1, more than 20 µM.
`O=C(O)c1c(CCCOc2cccc3ccccc23)c2cccc3c2n1CCCS3`: the inhibitory constant (Ki) in assay [1] is 0.17 µM; in assay [2], 9.9 µM; at Bcl-2-like protein 1 it was 7.4 µM.
The matching figures for `O=C(O)c1c(CCCOc2cccc3ccccc23)c2cccc3c2n1CCC[S+]3[O-]` (centres undefined): 0.074 µM, 16 µM and more than 20 µM.
`O=C(O)c1c(CCCOc2cccc3ccccc23)c2cccc3c2n1CCCS3(=O)=O`: the figures for the Ki (in assay [1]; in assay [2]; at Bcl-2-like protein 1) were 0.061 µM, 11.7 µM and more than 20 µM, respectively.
On to `O=C(O)c1c(CCCOc2cccc3c2CCCC3)c2cccc3c2n1CCS3`, for which the inhibition constant (Ki) in assay [1] turned out to be 0.15 µM; on Bcl-2-like protein 1 it was 3 µM.
Take `O=C(O)c1c(CCCOc2ccc(Cl)c3ccccc23)c2cccc3c2n1CCS3`: the values for the Ki (in assay [2]; on Bcl-2-like protein 1) were 1.1 µM and 4.7 µM, respectively.
`O=C(O)c1c(CCCOc2ccc3c(c2)CCCC3)c2cccc3c2n1CCS3`: the inhibitory constant (Ki) in assay [1] was 0.41 µM; in assay [2], 4.4 µM; at Bcl-2-like protein 1, more than 20 µM.
Taken in the same sequence, the figures for `Cc1cc(OCCCc2c(C(=O)O)n3c4c(cccc24)SCC3)ccc1Cl` were 0.21 µM, 6.3 µM and more than 20 µM.
In the case of `Cc1cc(OCCCc2c(C(=O)O)n3c4c(cccc24)SCC3)cc(C)c1Cl`, the inhibitory constant (Ki) in assay [2] was 2.3 µM; at Bcl-2-like protein 1, more than 20 µM.
In turn, `Cc1cc(OCCCc2c(C(=O)O)n3c4c(cccc24)CCC3)cc(C)c1Cl` had a Ki in assay [1] of 0.11 µM. This counts as sub-micromolar.
On the same count and under the same terms, the figure for `Cc1cc(OCCCc2c(C(=O)O)n3c4c(cccc24)OCC3)cc(C)c1Cl` is 0.065 µM.
In the case of `Cc1cc(OCCCc2c(C(=O)O)n3c4c(cccc24)SCCC3)cc(C)c1Cl`, the Ki at Bcl-2-like protein 1 is more than 20 µM.
As to `Cc1cc(OCCCc2c(C(=O)O)n3c4c(c(Cl)ccc24)CCC3)cc(C)c1Cl`, the inhibition constant Ki in assay [1] came to 0.003 µM; at Bcl-2-like protein 1, 5.2 µM.
Take `Cc1cc(OCCCc2c(C(=O)O)n3c4c(c(Cl)ccc24)OCC3)cc(C)c1Cl`: at Bcl-2-like protein 1, the Ki was more than 20 µM.
`COCCCc1c(C(=O)O)n(CCN2CCOCC2)c2c(-c3c(C)nn(C)c3COc3ccc(N4CCN(S(=O)(=O)N(C)C)CC4)cc3)cccc12` had a Ki in assay [3] of 0.000454 µM.
Regarding `O=C(O)c1cc2ccccc2[nH]1` [INDOLE-2-CARBOXYLIC ACID], the Ki in assay [1] is more than 1000 µM.

For the origin of these results see ChEMBL document CHEMBL3425420 (J Med Chem, 2015).
